Assay outcomes: PubChem BioAssay, several laboratories
SENP1 FRET inh – blocks the human SENP1 SUMO protease catalytic domain | Q9P0U3 | recombinant SENP1 catalytic domain, CyPet-SUMO1-YPet FRET cleavage | inhibition, % at 10 µM | 360,000 compounds, 0.21% hits | AID 624204;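 active = inhibition at least 30% at 10 µM, raw YFP signal under a set limit, fluorescence ratio 0.5 to 1.5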
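Assay system: hSENP1 catalytic domain, recombinant. Amount: SENP1 enzyme, 20 pM final. Schedule: 50 min reaction, RT, dark. Technique: FRET, CFP and YFP emission. Control set: no-enzyme wells low, DMSO-plus-enzyme wells high control.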
FAS TE block – blocks the thioesterase domain of human fatty acid synthase | P49327 | recombinant FAS-TE, OMFH fluorogenic substrate, fluorescence endpoint | inhibition, % at 15 µM | 360,000 compounds, 0.67% hits;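 active = compounds whose normalised, plate-corrected inhibition of enzyme fluorescence in the single-dose primary screen is 50% or more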
Cardio protect – modulators protecting cardiomyocytes from myocardial damage | H9c2 cardiomyocytes, H2O2 injury protection, ATPLite, 2 h | AID 588492 | 360,000 compounds, 0.63% hits | protection from H2O2 cell death, % at 20 µM;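 active = compounds giving at least 50% protection of heart cells from peroxide-induced death in the single-dose screen, raw or plate-pattern-corrected value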
GRIN3A LBD mod – modulators (binders) of human NR3A ligand-binding domain | NR3A LBD differential scanning fluorimetry, Tm shift; 0% = protein alone, 100% = glycine-bound protein | Tm shift relative to glycine control, % at 25 µM | 340,000 compounds, 2.5% hits;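 active = melting temperature shift of at least 10% of the positive control shift, at one fixed dose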
Arrestin-AP2 inh – blocks beta-arrestin peptide binding to AP2 adaptin | 340,000 compounds, 0.31% hits | inhibition, % at 10 µM | FITC-arrestin peptide / GST-AP2 beads, flow cytometry; AP2 beta2 appendage carries R879A mutation;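 active = inhibition above a set limit, near 3 SD of compounds lacking own fluorescence, cut at about 54% in these data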
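system = GST-tagged AP2 beta2-adaptin appendage (R879A) on 4 µm glutathione beads | reagent = FITC-labelled arrestin peptide probe, 50 nM final | schedule = compound with beads 12 min RT, then probe 1 h RT | signal = HyperCyt-sampled flow cytometry, FL1 channel, ex 488/em 535 nm | read-out = percent response from loss of bead-bound FITC fluorescence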
hiPSC survival – increases survival of single human iPS cells. hiPSC single-cell survival, ATPlite luminescence; 100% = ROCK inhibitor wells, 0% = DMSO. survival enhancement, % at 20 µM. 360,000 compounds, 0.044% hits; in the data active = survival enhancement above about 18%;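 note: cells exposed to compounds for 16 hours before the ATP read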
Numbers stand for hits; n = inactive; x = no result given. Rows were chosen to be rich in hits. Some 4% of all compounds tested hit in one or more screens of this group.

SMILES	SENP1 FRET inh	FAS TE block	Cardio protect	GRIN3A LBD mod	Arrestin-AP2 inh	hiPSC survival
Cc1cc(NC(=O)C2(C)CCN2C(C)C)c2ccccc2n1 (stereo not drawn)	n	n	n	x	x	n
CC1(C(=O)Nc2cnc3ccccc3c2)CCN1C(=O)c1ccccc1CCc1ccccc1 (stereo not drawn)	n	n	n	x	x	n
Cc1nc2ccc(N=NC3=C(O)CC(C)(C)CC3=O)cc2s1	n	n	n	n	n	n
CCN1C/C(=C/c2cccc([N+](=O)[O-])c2)C(=O)/C(=C/c2cccc([N+](=O)[O-])c2)C1	n	n	n	n	n	38
Cc1ccc([C@H]2C[C@@H](O)[C@H](n3cc(COC(=O)c4ccccc4)nn3)CN2C(=O)c2cccs2)cc1	n	n	n	x	x	n
COc1cc(OC)c(OC)cc1/C=N/n1c(-c2n[nH]c3c2CCC3)n[nH]c1=S	n	n	n	n	n	n
CCN(C(=O)c1ccc(NC(=O)C2CCCCC2C(=O)O)cc1)c1ccccc1 (stereo not drawn)	n	n	n	x	x	n
O=S(=O)(Nc1ccc(-c2nnc(SCc3ccc(Cl)cc3)o2)cc1)c1ccccc1	n	n	n	14	n	n
COc1ccc(CCNc2oc(-c3ccc(OC)c(OC)c3)nc2C#N)cc1	n	n	n	16	n	n
COc1ccc(NC(=S)Nc2ccc3cn[nH]c3c2)cc1	n	n	n	n	n	n
COc1ccc(NC(=O)C[C@H]2C(=O)N(Cc3ccccc3)C[C@@H]2CSC)cc1	n	n	n	x	x	n
N#CC1=C(N)NC(SCC(=O)c2ccc(Br)cc2)=C(C#N)C12CCCCC2	n	n	n	16.5	n	n
Cn1cccc1/C=C1\SC(=Nc2cccc(O)c2)NC1=O	n	n	n	26	n	n
Cc1ccc(S(=O)(=O)N(C)CC(=O)O/N=C(\N)c2ccc([N+](=O)[O-])cc2)cc1	n	n	n	21.3	n	n
Cn1nc(NC(=O)C(F)(F)F)c2ncc(-c3ccccc3)nc21	n	n	n	x	x	n
Cc1ccc(C(=O)Nc2ccc(C(=O)/C=C/c3cccs3)cc2)cc1	n	n	n	14.7	n	n
N#CC(C(=O)Nc1ccc(Cl)cc1)=C1Nc2ccccc2N1	n	n	n	24	n	n
O=C(c1[nH]c(C(F)(F)F)nc1-c1ccccc1)N1CCN(c2ncccn2)CC1	n	n	n	x	x	n
COc1cccc(/C=N/NC(=O)C(=O)NCc2cccnc2)c1OC	n	n	n	n	n	n
CN(C)S(=O)(=O)c1ccc(S(=O)(=O)Nc2ccc3c(c2)oc2ccccc23)cc1	n	n	n	22	n	n
Clc1ccc2scc(CN3CCCCC3)c2c1	n	n	n	16	n	n
COc1ccc(NC(=O)c2ccc(C)cc2)cc1	n	n	n	42	n	n
N/C(Cc1ccc([N+](=O)[O-])cc1)=N\OC(=O)c1ccccc1Br	n	n	n	12	n	n
O=C(CCCn1c(SCC(=O)c2ccc(O)c(O)c2)nc2ccccc2c1=O)NCC1CCCO1 (stereo not drawn)	n	n	53	n	n	n
Fc1cccc(Cc2c(-c3ccc(Cl)cc3)nc3ccc(Br)cn23)c1	n	n	n	x	x	n
SMILES	SENP1 FRET inh	FAS TE block	Cardio protect	GRIN3A LBD mod	Arrestin-AP2 inh	hiPSC survival
COc1ccc(NC(=O)COC(=O)C2CCC2)cc1Cl	n	n	n	18	n	n
CCCCCCn1c(N2CCN(c3cccc(Cl)c3)CC2)nc2c1c(=O)[nH]c(=O)n2C	n	n	n	14	n	n
CN(CCc1ccccc1)C(CCc1ccccc1)C(=O)Nc1ccc2c(c1)OCCO2 (stereo not drawn)	n	n	n	x	x	n
COc1ccc(C(=O)Nc2cccc(C)c2)cc1	n	n	n	17	n	n
COc1ccc(C(=O)N2CCC2(C)C(=O)NC(C)C)c(OC)c1 (stereo not drawn)	n	n	n	x	x	n
CCOC(=O)c1ccc(NC(=O)Oc2ccccc2)cc1	n	n	n	34	n	n
CCN(CC)c1ccc(C=N/C(C#N)=C(\N)C#N)cc1	n	n	n	27	n	n
COc1ccc(NC(=O)C2(C)CCN2C(=O)c2ccccc2CCc2ccccc2)cc1OC (stereo not drawn)	n	n	n	x	x	n
Cn1c(=O)cc(OCC(=O)NCCCN2CCN(c3ccccc3F)CC2)c2ccccc21	n	n	n	n	n	n
CC1=C(C(=O)N(C(C)C)C(C)C)CC(CC(=O)NCC2CCCCC2)C(=O)N1Cc1ccc(C(C)(C)C)cc1 (stereo not drawn)	n	n	x	x	x	n
Cc1ccc(Nc2nc(Cl)c(C=O)s2)cc1Cl	n	n	n	21.3	n	n
CC(=O)Nc1ccc(N/C=C/C(=O)c2ccco2)cc1	n	n	n	n	n	n
Nc1c(C(=O)N/N=C/c2cccnc2)oc2nc(-c3ccco3)cc(-c3ccco3)c12	n	n	77	n	n	n
Oc1ccc(Br)cc1-c1cc(-c2ccccc2)n[nH]1	n	n	n	29	n	n
Cc1ccc(S(=O)(=O)N[C@H](CNCc2ccccc2)C(C)C)cc1	n	x	x	x	x	x
C=C(C)COc1ccc(-c2[nH]ncc2-c2ccccc2OC)c(O)c1	n	n	n	n	n	n
Cc1nnc(SCC(=O)Nc2ccccc2NC(=O)CSc2nnc(C)s2)s1	n	n	n	n	n	n
O=C(Nc1cccc(NC(=O)c2ccc(-c3ccc(Br)cc3)o2)c1)c1ccco1	n	n	n	30.6	n	n
CCOc1ccc(Br)cc1S(=O)(=O)Nc1ccc(C(=O)Nc2ccccc2OC)cc1	n	n	n	16	n	n
CCCCCCN1C[C@@H](n2cc(COC(=O)c3ccccc3)nn2)[C@H](O)C[C@@H]1c1ccc(Cl)cc1	n	n	n	x	x	n
O=C(NCc1ccc(Cl)cc1)C1CCC(=O)N(C2CCCCCC2)C1 (stereo not drawn)	n	n	n	10	n	n
NS(=O)(=O)c1ccc(N/C=C\C(=O)c2ccc(F)cc2)cc1	n	n	n	n	n	n
CC(C)=CCC12Oc3cc(O)ccc3C1(O)Oc1cc3c(c(O)c1C2=O)C=CC(C)(C)O3 (stereo not drawn)	x	x	x	12	x	x
CCc1nc2c(OCC(=O)N3CCOCC3)cccn2c1N(C)C(=O)COc1ccccc1	n	n	n	x	x	n
